# Several values for one entry are separate records, joined by “and”; a condition that tells them apart may be missing. Equal values may be shown once.
# Legend:
# Assay type in all cases: toxicity, cell-based
# [1] = system: Fibroblast; assay: Multiplex assay against human fibroblast; conditions: number of replicates 2
# Method in brief: (§1)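 Hoechst33342, BioTracker Green Microtubule Cytoskeleton Dye, MitoTracker Red and Annexin V Alexa Fluor 680 were added to live cells at seeding, and imaging on a CQ1 microscope at 37°C and 5% CO2 followed compound addition. Gating by CellPathfinder machine learning separated cells into Hoechst high-intensity objects or normal cells, then normal cells into healthy, pyknosed or fragmented nuclei, then pyknosed cells into mitotic or apoptotic. Per cents of healthy-nucleus cells are reported for the tubulin, mitochondrial-mass and membrane-permeability phenotypes.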
# [2] = system: HEK-293T; assay: Multiplex assay against HEK293T; conditions: human, number of replicates 2; method in brief: as §1
# [3] = system: U2OS; assay: Multiplex assay against U2OS; conditions: human, number of replicates 2; method in brief: as §1
# [4] = 12 h, 1 µM, compound concentration 1 uM
# [5] = 12 h, 10 µM, compound concentration 10 uM
# [6] = 24 h, 1 µM, compound concentration 1 uM
# [7] = 24 h, 10 µM, compound concentration 10 uM
# [8] = 48 h, 1 µM, compound concentration 1 uM
# [9] = 48 h, 10 µM, compound concentration 10 uM
smiles,measurement,setting,value
COC(=O)c1ccc2c(c1)NC(=O)/C2=C(\Nc1ccc(-c2nccn2C)cc1)c1ccccc1,Population Apoptotic (%),[1]; [4],35% and 43%
same,Population Fragmented Nuclei (%),[1]; [4],10% and 29%
same,Population Healthy Nuclei (%),[1]; [4],72% and 51%
same,Population Hoechst High Intensity Objects (%),[1]; [4],0%
same,Population Membrane Permeable-Phenotype (%),[1]; [4],2% and 1%
same,Population Mitochondria Different-Phenotype (%),[1]; [4],1% and 3%
same,Population Mitotic Cells (%),[1]; [4],64% and 56%
same,Population Normal (%),[1]; [4],99%
same,Population Pyknosed Nuclei (%),[1]; [4],17% and 19%
same,Population Tubulin-Different-Phenotype (%),[1]; [4],7% and 9%
same,Total Cell Count,[1]; [4],195 and 242
same,Population Apoptotic (%),[1]; [5],50% and 45%
same,Population Fragmented Nuclei (%),[1]; [5],21% and 17%
same,Population Healthy Nuclei (%),[1]; [5],59% and 62%
same,Population Hoechst High Intensity Objects (%),[1]; [5],0%
same,Population Membrane Permeable-Phenotype (%),[1]; [5],13% and 9%
same,Population Mitochondria Different-Phenotype (%),[1]; [5],2%
same,Population Mitotic Cells (%),[1]; [5],50% and 54%
same,Population Normal (%),[1]; [5],100% and 99%
same,Population Pyknosed Nuclei (%),[1]; [5],18% and 19%
same,Population Tubulin-Different-Phenotype (%),[1]; [5],67% and 56%
same,Total Cell Count,[1]; [5],317 and 270
same,Population Apoptotic (%),[1]; [6],64% and 60%
same,Population Healthy Nuclei (%),[1]; [6],74% and 53%
same,Population Hoechst High Intensity Objects (%),[1]; [6],0%
same,Population Membrane Permeable-Phenotype (%),[1]; [6],3%
same,Population Mitochondria Different-Phenotype (%),[1]; [6],0%
same,Population Mitotic Cells (%),[1]; [6],35% and 39%
same,Population Normal (%),[1]; [6],99%
same,Population Pyknosed Nuclei (%),[1]; [6],15% and 14%
same,Population Tubulin-Different-Phenotype (%),[1]; [6],11% and 8%
same,Total Cell Count,[1]; [6],180 and 255
same,Population Apoptotic (%),[1]; [7],70% and 67%
same,Population Fragmented Nuclei (%),[1]; [7],24%
same,Population Healthy Nuclei (%),[1]; [7],59% and 54%
same,Population Hoechst High Intensity Objects (%),[1]; [7],0%
same,Population Membrane Permeable-Phenotype (%),[1]; [7],5% and 6%
same,Population Mitochondria Different-Phenotype (%),[1]; [7],8% and 6%
same,Population Mitotic Cells (%),[1]; [7],29% and 32%
same,Population Normal (%),[1]; [7],99%
same,Population Pyknosed Nuclei (%),[1]; [7],16% and 21%
same,Population Tubulin-Different-Phenotype (%),[1]; [7],60% and 43%
same,Total Cell Count,[1]; [7],317 and 264
same,Population Apoptotic (%),[1]; [8],48% and 73%
same,Population Healthy Nuclei (%),[1]; [8],69% and 56%
same,Population Hoechst High Intensity Objects (%),[1]; [8],0%
same,Population Membrane Permeable-Phenotype (%),[1]; [8],1% and 3%
same,Population Mitochondria Different-Phenotype (%),[1]; [8],0%
same,Population Mitotic Cells (%),[1]; [8],51% and 26%
same,Population Normal (%),[1]; [8],100% and 99%
same,Population Pyknosed Nuclei (%),[1]; [8],20% and 9%
same,Population Tubulin-Different-Phenotype (%),[1]; [8],3% and 8%
same,Total Cell Count,[1]; [8],182 and 256
same,Population Apoptotic (%),[1]; [9],84% and 86%
same,Population Fragmented Nuclei (%),[1]; [9],22% and 26%
same,Population Healthy Nuclei (%),[1]; [9],62% and 56%
same,Population Hoechst High Intensity Objects (%),[1]; [9],0% and 1%
same,Population Membrane Permeable-Phenotype (%),[1]; [9],5% and 6%
same,Population Mitochondria Different-Phenotype (%),[1]; [9],5% and 9%
same,Population Mitotic Cells (%),[1]; [9],15% and 13%
same,Population Normal (%),[1]; [9],100% and 98%
same,Population Pyknosed Nuclei (%),[1]; [9],14% and 17%
same,Population Tubulin-Different-Phenotype (%),[1]; [9],45% and 38%
same,Total Cell Count,[1]; [9],302 and 261
same,Population Apoptotic (%),[2]; [4],50% and 35%
same,Population Fragmented Nuclei (%),[2]; [4],3% and 2%
same,Population Healthy Nuclei (%),[2]; [4],86%
same,Population Hoechst High Intensity Objects (%),[2]; [4],4%
same,Population Membrane Permeable-Phenotype (%),[2]; [4],4% and 3%
same,Population Mitochondria Different-Phenotype (%),[2]; [4],20% and 17%
same,Population Mitotic Cells (%),[2]; [4],49% and 64%
same,Population Normal (%),[2]; [4],95%
same,Population Pyknosed Nuclei (%),[2]; [4],10% and 11%
same,Population Tubulin-Different-Phenotype (%),[2]; [4],52% and 51%
same,Total Cell Count,[2]; [4],677 and 686
same,Population Apoptotic (%),[2]; [5],53% and 62%
same,Population Fragmented Nuclei (%),[2]; [5],2% and 4%
same,Population Healthy Nuclei (%),[2]; [5],83% and 81%
same,Population Hoechst High Intensity Objects (%),[2]; [5],10% and 11%
same,Population Membrane Permeable-Phenotype (%),[2]; [5],6% and 5%
same,Population Mitochondria Different-Phenotype (%),[2]; [5],37% and 38%
same,Population Mitotic Cells (%),[2]; [5],46% and 37%
same,Population Normal (%),[2]; [5],89% and 88%
same,Population Pyknosed Nuclei (%),[2]; [5],13% and 14%
same,Population Tubulin-Different-Phenotype (%),[2]; [5],88% and 93%
same,Total Cell Count,[2]; [5],504 and 530
same,Population Apoptotic (%),[2]; [6],30% and 31%
same,Population Fragmented Nuclei (%),[2]; [6],5% and 3%
same,Population Healthy Nuclei (%),[2]; [6],87% and 88%
same,Population Hoechst High Intensity Objects (%),[2]; [6],6% and 7%
same,Population Membrane Permeable-Phenotype (%),[2]; [6],4% and 1%
same,Population Mitochondria Different-Phenotype (%),[2]; [6],8% and 5%
same,Population Mitotic Cells (%),[2]; [6],69% and 68%
same,Population Normal (%),[2]; [6],93% and 92%
same,Population Pyknosed Nuclei (%),[2]; [6],6% and 8%
same,Population Tubulin-Different-Phenotype (%),[2]; [6],35% and 36%
same,Total Cell Count,[2]; [6],1123 and 936
same,Population Apoptotic (%),[2]; [7],55% and 74%
same,Population Fragmented Nuclei (%),[2]; [7],6% and 5%
same,Population Healthy Nuclei (%),[2]; [7],79% and 80%
same,Population Hoechst High Intensity Objects (%),[2]; [7],9% and 11%
same,Population Membrane Permeable-Phenotype (%),[2]; [7],3% and 4%
same,Population Mitochondria Different-Phenotype (%),[2]; [7],27% and 38%
same,Population Mitotic Cells (%),[2]; [7],44% and 25%
same,Population Normal (%),[2]; [7],90% and 88%
same,Population Pyknosed Nuclei (%),[2]; [7],13% and 14%
same,Population Tubulin-Different-Phenotype (%),[2]; [7],81% and 89%
same,Total Cell Count,[2]; [7],660 and 604
same,Population Apoptotic (%),[2]; [8],28% and 24%
same,Population Fragmented Nuclei (%),[2]; [8],12% and 9%
same,Population Healthy Nuclei (%),[2]; [8],84% and 87%
same,Population Hoechst High Intensity Objects (%),[2]; [8],9%
same,Population Membrane Permeable-Phenotype (%),[2]; [8],4% and 3%
same,Population Mitochondria Different-Phenotype (%),[2]; [8],0% and 1%
same,Population Mitotic Cells (%),[2]; [8],72% and 75%
same,Population Normal (%),[2]; [8],90%
same,Population Pyknosed Nuclei (%),[2]; [8],2% and 3%
same,Population Tubulin-Different-Phenotype (%),[2]; [8],12% and 19%
same,Total Cell Count,[2]; [8],2887 and 2005
same,Population Apoptotic (%),[2]; [9],46% and 56%
same,Population Fragmented Nuclei (%),[2]; [9],11% and 8%
same,Population Healthy Nuclei (%),[2]; [9],83% and 85%
same,Population Hoechst High Intensity Objects (%),[2]; [9],11%
same,Population Membrane Permeable-Phenotype (%),[2]; [9],5% and 4%
same,Population Mitochondria Different-Phenotype (%),[2]; [9],10% and 22%
same,Population Mitotic Cells (%),[2]; [9],53% and 43%
same,Population Normal (%),[2]; [9],88%
same,Population Pyknosed Nuclei (%),[2]; [9],5% and 6%
same,Population Tubulin-Different-Phenotype (%),[2]; [9],64% and 85%
same,Total Cell Count,[2]; [9],1119 and 790
same,Population Healthy Nuclei (%),[3]; [4],70% and 88%
same,Population Hoechst High Intensity Objects (%),[3]; [4],0%
same,Population Membrane Permeable-Phenotype (%),[3]; [4],12% and 2%
same,Population Mitochondria Different-Phenotype (%),[3]; [4],4% and 0%
same,Population Mitotic Cells (%),[3]; [4],100% and 64%
same,Population Normal (%),[3]; [4],100%
same,Population Pyknosed Nuclei (%),[3]; [4],2% and 8%
same,Population Tubulin-Different-Phenotype (%),[3]; [4],54% and 83%
same,Population Apoptotic (%),[3]; [5],50% and 68%
same,Population Healthy Nuclei (%),[3]; [5],43% and 77%
same,Population Hoechst High Intensity Objects (%),[3]; [5],0%
same,Population Membrane Permeable-Phenotype (%),[3]; [5],25% and 15%
same,Population Mitochondria Different-Phenotype (%),[3]; [5],7% and 20%
same,Population Mitotic Cells (%),[3]; [5],50% and 31%
same,Population Normal (%),[3]; [5],100%
same,Population Pyknosed Nuclei (%),[3]; [5],16% and 15%
same,Population Tubulin-Different-Phenotype (%),[3]; [5],55% and 43%
same,Total Cell Count,[3]; [5],62 and 186
same,Population Apoptotic (%),[3]; [6],84% and 57%
same,Population Healthy Nuclei (%),[3]; [6],91% and 65%
same,Population Hoechst High Intensity Objects (%),[3]; [6],0%
same,Population Membrane Permeable-Phenotype (%),[3]; [6],2% and 11%
same,Population Mitochondria Different-Phenotype (%),[3]; [6],0% and 5%
same,Population Mitotic Cells (%),[3]; [6],15% and 42%
same,Population Normal (%),[3]; [6],100%
same,Population Pyknosed Nuclei (%),[3]; [6],5% and 13%
same,Population Tubulin-Different-Phenotype (%),[3]; [6],79% and 44%
same,Population Apoptotic (%),[3]; [7],58% and 68%
same,Population Healthy Nuclei (%),[3]; [7],42% and 74%
same,Population Hoechst High Intensity Objects (%),[3]; [7],0%
same,Population Membrane Permeable-Phenotype (%),[3]; [7],22% and 10%
same,Population Mitochondria Different-Phenotype (%),[3]; [7],27% and 31%
same,Population Mitotic Cells (%),[3]; [7],41% and 31%
same,Population Normal (%),[3]; [7],100%
same,Population Pyknosed Nuclei (%),[3]; [7],23% and 20%
same,Population Tubulin-Different-Phenotype (%),[3]; [7],50% and 52%
same,Population Apoptotic (%),[3]; [8],50% and 62%
same,Population Healthy Nuclei (%),[3]; [8],71% and 90%
same,Population Hoechst High Intensity Objects (%),[3]; [8],0%
same,Population Membrane Permeable-Phenotype (%),[3]; [8],5% and 2%
same,Population Mitochondria Different-Phenotype (%),[3]; [8],3% and 0%
same,Population Mitotic Cells (%),[3]; [8],50% and 37%
same,Population Normal (%),[3]; [8],100%
same,Population Pyknosed Nuclei (%),[3]; [8],9% and 5%
same,Population Tubulin-Different-Phenotype (%),[3]; [8],58% and 86%
same,Population Apoptotic (%),[3]; [9],93% and 88%
same,Population Healthy Nuclei (%),[3]; [9],40% and 72%
same,Population Hoechst High Intensity Objects (%),[3]; [9],3% and 0%
same,Population Membrane Permeable-Phenotype (%),[3]; [9],27% and 11%
same,Population Mitochondria Different-Phenotype (%),[3]; [9],40% and 21%
same,Population Mitotic Cells (%),[3]; [9],6% and 11%
same,Population Normal (%),[3]; [9],96% and 99%
same,Population Pyknosed Nuclei (%),[3]; [9],27% and 21%
same,Population Tubulin-Different-Phenotype (%),[3]; [9],59% and 40%
